# Results: ChEMBL document CHEMBL5058577, “EUbOPEN Chemogenomics Library 2 (Multiplex)” (2022)
# System: U2OS
# Test: Multiplex assay against U2OS
# Type: toxicity, cell-based
# Conditions: human
# In short: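 Imaging took place on a CQ1 microscope at 37°C and 5% CO2 once compound had been added to live cells stained at seeding with Hoechst33342, BioTracker Green Microtubule Cytoskeleton Dye, MitoTracker Red and Annexin V Alexa Fluor 680. CellPathfinder machine-learning gating classed cells as Hoechst high-intensity objects or normal cells, classed normal cells as having healthy, pyknosed or fragmented nuclei, and classed pyknosed cells as mitotic or apoptotic. Tubulin, mitochondrial-mass and membrane-permeability phenotypes are per cents of the healthy-nucleus cells.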
# [1] = 12 h, 1 µM, compound concentration 1 uM, replicate 1
# [2] = 12 h, 1 µM, compound concentration 1 uM, replicate 2
# [3] = 12 h, 10 µM, compound concentration 10 uM, replicate 1
# [4] = 12 h, 10 µM, compound concentration 10 uM, replicate 2
# [5] = 24 h, 1 µM, compound concentration 1 uM, replicate 1
# [6] = 24 h, 1 µM, compound concentration 1 uM, replicate 2
# [7] = 24 h, 10 µM, compound concentration 10 uM, replicate 1
# [8] = 24 h, 10 µM, compound concentration 10 uM, replicate 2
# [9] = 48 h, 1 µM, compound concentration 1 uM, replicate 1
# [10] = 48 h, 1 µM, compound concentration 1 uM, replicate 2
# [11] = 48 h, 10 µM, compound concentration 10 uM, replicate 1
# [12] = 48 h, 10 µM, compound concentration 10 uM, replicate 2
structure (smiles),measurement,setting,value
Nc1nc(-c2ccco2)c2cnn(Cc3ccccc3F)c2n1,Population Apoptotic (%),[1],82%
same,Population Fragmented Nuclei (%),[1],23%
same,Population Healthy Nuclei (%),[1],68%
same,Population Hoechst High Intensity Objects (%),[1],1%
same,Population Membrane Permeable-Phenotype (%),[1],4%
same,Population Mitochondria Different-Phenotype (%),[1],2%
same,Population Mitotic Cells (%),[1],17%
same,Population Normal (%),[1],98%
same,Population Pyknosed Nuclei (%),[1],8%
same,Population Tubulin-Different-Phenotype (%),[1],3%
same,Total Cell Count,[1],280
same,Population Apoptotic (%),[2],92%
same,Population Healthy Nuclei (%),[2],64%
same,Population Hoechst High Intensity Objects (%),[2],0%
same,Population Membrane Permeable-Phenotype (%),[2],12%
same,Population Mitochondria Different-Phenotype (%),[2],5%
same,Population Mitotic Cells (%),[2],7%
same,Population Normal (%),[2],99%
same,Population Pyknosed Nuclei (%),[2],12%
same,Population Tubulin-Different-Phenotype (%),[2],8%
same,Total Cell Count,[2],109
same,Population Apoptotic (%),[3],87%
same,Population Fragmented Nuclei (%),[3],41%
same,Population Healthy Nuclei (%),[3],45%
same,Population Hoechst High Intensity Objects (%),[3],5%
same,Population Membrane Permeable-Phenotype (%),[3],10%
same,Population Mitochondria Different-Phenotype (%),[3],4%
same,Population Mitotic Cells (%),[3],12%
same,Population Normal (%),[3],94%
same,Population Pyknosed Nuclei (%),[3],12%
same,Population Tubulin-Different-Phenotype (%),[3],7%
same,Total Cell Count,[3],197
same,Population Apoptotic (%),[4],77%
same,Population Fragmented Nuclei (%),[4],20%
same,Population Healthy Nuclei (%),[4],72%
same,Population Hoechst High Intensity Objects (%),[4],0%
same,Population Membrane Permeable-Phenotype (%),[4],5%
same,Population Mitochondria Different-Phenotype (%),[4],5%
same,Population Mitotic Cells (%),[4],22%
same,Population Normal (%),[4],99%
same,Population Pyknosed Nuclei (%),[4],7%
same,Population Tubulin-Different-Phenotype (%),[4],1%
same,Total Cell Count,[4],125
same,Population Apoptotic (%),[5],96%
same,Population Fragmented Nuclei (%),[5],19%
same,Population Healthy Nuclei (%),[5],70%
same,Population Hoechst High Intensity Objects (%),[5],1%
same,Population Membrane Permeable-Phenotype (%),[5],4%
same,Population Mitochondria Different-Phenotype (%),[5],1%
same,Population Mitotic Cells (%),[5],3%
same,Population Normal (%),[5],98%
same,Population Pyknosed Nuclei (%),[5],9%
same,Population Tubulin-Different-Phenotype (%),[5],2%
same,Total Cell Count,[5],332
same,Population Apoptotic (%),[6],84%
same,Population Fragmented Nuclei (%),[6],18%
same,Population Healthy Nuclei (%),[6],71%
same,Population Hoechst High Intensity Objects (%),[6],4%
same,Population Membrane Permeable-Phenotype (%),[6],10%
same,Population Mitochondria Different-Phenotype (%),[6],3%
same,Population Mitotic Cells (%),[6],15%
same,Population Normal (%),[6],95%
same,Population Pyknosed Nuclei (%),[6],10%
same,Population Tubulin-Different-Phenotype (%),[6],8%
same,Total Cell Count,[6],127
same,Population Apoptotic (%),[7],82%
same,Population Fragmented Nuclei (%),[7],38%
same,Population Healthy Nuclei (%),[7],53%
same,Population Hoechst High Intensity Objects (%),[7],5%
same,Population Membrane Permeable-Phenotype (%),[7],7%
same,Population Mitochondria Different-Phenotype (%),[7],3%
same,Population Mitotic Cells (%),[7],17%
same,Population Normal (%),[7],94%
same,Population Pyknosed Nuclei (%),[7],7%
same,Population Tubulin-Different-Phenotype (%),[7],5%
same,Total Cell Count,[7],230
same,Population Apoptotic (%),[8],90%
same,Population Fragmented Nuclei (%),[8],19%
same,Population Healthy Nuclei (%),[8],73%
same,Population Hoechst High Intensity Objects (%),[8],1%
same,Population Membrane Permeable-Phenotype (%),[8],5%
same,Population Mitochondria Different-Phenotype (%),[8],0%
same,Population Mitotic Cells (%),[8],9%
same,Population Normal (%),[8],98%
same,Population Tubulin-Different-Phenotype (%),[8],4%
same,Total Cell Count,[8],157
same,Population Apoptotic (%),[9],94%
same,Population Fragmented Nuclei (%),[9],17%
same,Population Healthy Nuclei (%),[9],74%
same,Population Hoechst High Intensity Objects (%),[9],1%
same,Population Membrane Permeable-Phenotype (%),[9],2%
same,Population Mitochondria Different-Phenotype (%),[9],2%
same,Population Mitotic Cells (%),[9],5%
same,Population Normal (%),[9],98%
same,Population Pyknosed Nuclei (%),[9],7%
same,Population Tubulin-Different-Phenotype (%),[9],2%
same,Total Cell Count,[9],462
same,Population Apoptotic (%),[10],95%
same,Population Fragmented Nuclei (%),[10],16%
same,Population Healthy Nuclei (%),[10],67%
same,Population Hoechst High Intensity Objects (%),[10],6%
same,Population Membrane Permeable-Phenotype (%),[10],5%
same,Population Mitochondria Different-Phenotype (%),[10],5%
same,Population Mitotic Cells (%),[10],4%
same,Population Normal (%),[10],93%
same,Population Pyknosed Nuclei (%),[10],15%
same,Population Tubulin-Different-Phenotype (%),[10],1%
same,Total Cell Count,[10],141
same,Population Apoptotic (%),[11],95%
same,Population Fragmented Nuclei (%),[11],37%
same,Population Healthy Nuclei (%),[11],51%
same,Population Hoechst High Intensity Objects (%),[11],11%
same,Population Membrane Permeable-Phenotype (%),[11],17%
same,Population Mitochondria Different-Phenotype (%),[11],6%
same,Population Mitotic Cells (%),[11],4%
same,Population Normal (%),[11],88%
same,Population Pyknosed Nuclei (%),[11],10%
same,Population Tubulin-Different-Phenotype (%),[11],11%
same,Total Cell Count,[11],252
same,Population Apoptotic (%),[12],86%
same,Population Fragmented Nuclei (%),[12],23%
same,Population Healthy Nuclei (%),[12],69%
same,Population Hoechst High Intensity Objects (%),[12],2%
same,Population Membrane Permeable-Phenotype (%),[12],12%
same,Population Mitotic Cells (%),[12],13%
same,Population Normal (%),[12],97%
same,Population Pyknosed Nuclei (%),[12],7%
same,Population Tubulin-Different-Phenotype (%),[12],6%
same,Total Cell Count,[12],196
Cc1cc(NC(=O)NCCN2CCC(O)(Cc3ccccc3)CC2)c2ccccc2n1 [PALOSURAN],Population Apoptotic (%),[1],80%
same,Population Fragmented Nuclei (%),[1],27%
same,Population Healthy Nuclei (%),[1],65%
same,Population Hoechst High Intensity Objects (%),[1],1%
same,Population Membrane Permeable-Phenotype (%),[1],4%
same,Population Mitochondria Different-Phenotype (%),[1],2%
same,Population Mitotic Cells (%),[1],20%
same,Population Normal (%),[1],98%
same,Population Pyknosed Nuclei (%),[1],6%
same,Population Tubulin-Different-Phenotype (%),[1],1%
same,Total Cell Count,[1],220
same,Population Apoptotic (%),[2],71%
same,Population Fragmented Nuclei (%),[2],19%
same,Population Healthy Nuclei (%),[2],71%
same,Population Hoechst High Intensity Objects (%),[2],0%
same,Population Membrane Permeable-Phenotype (%),[2],2%
same,Population Mitochondria Different-Phenotype (%),[2],0%
same,Population Mitotic Cells (%),[2],28%
same,Population Normal (%),[2],100%
same,Population Pyknosed Nuclei (%),[2],9%
same,Total Cell Count,[2],145
same,Population Apoptotic (%),[3],72%
same,Population Fragmented Nuclei (%),[3],30%
same,Population Healthy Nuclei (%),[3],59%
same,Population Hoechst High Intensity Objects (%),[3],3%
same,Population Membrane Permeable-Phenotype (%),[3],6%
same,Population Mitochondria Different-Phenotype (%),[3],1%
same,Population Mitotic Cells (%),[3],28%
same,Population Normal (%),[3],96%
same,Population Pyknosed Nuclei (%),[3],9%
same,Population Tubulin-Different-Phenotype (%),[3],1%
same,Total Cell Count,[3],266
same,Population Apoptotic (%),[4],66%
same,Population Fragmented Nuclei (%),[4],17%
same,Population Healthy Nuclei (%),[4],70%
same,Population Membrane Permeable-Phenotype (%),[4],12%
same,Population Mitochondria Different-Phenotype (%),[4],2%
same,Population Mitotic Cells (%),[4],33%
same,Population Pyknosed Nuclei (%),[4],11%
same,Population Tubulin-Different-Phenotype (%),[4],8%
same,Total Cell Count,[4],107
same,Population Apoptotic (%),[5],94%
same,Population Fragmented Nuclei (%),[5],26%
same,Population Healthy Nuclei (%),[5],66%
same,Population Hoechst High Intensity Objects (%),[5],1%
same,Population Membrane Permeable-Phenotype (%),[5],3%
same,Population Mitochondria Different-Phenotype (%),[5],3%
same,Population Mitotic Cells (%),[5],5%
same,Population Normal (%),[5],98%
same,Population Pyknosed Nuclei (%),[5],6%
same,Population Tubulin-Different-Phenotype (%),[5],2%
same,Total Cell Count,[5],276
same,Population Apoptotic (%),[6],66%
same,Population Fragmented Nuclei (%),[6],17%
same,Population Healthy Nuclei (%),[6],74%
same,Population Membrane Permeable-Phenotype (%),[6],7%
same,Population Mitochondria Different-Phenotype (%),[6],7%
same,Population Mitotic Cells (%),[6],33%
same,Population Pyknosed Nuclei (%),[6],8%
same,Population Tubulin-Different-Phenotype (%),[6],3%
same,Total Cell Count,[6],173
same,Population Apoptotic (%),[7],92%
same,Population Fragmented Nuclei (%),[7],26%
same,Population Healthy Nuclei (%),[7],65%
same,Population Hoechst High Intensity Objects (%),[7],3%
same,Population Membrane Permeable-Phenotype (%),[7],4%
same,Population Mitochondria Different-Phenotype (%),[7],0%
same,Population Mitotic Cells (%),[7],8%
same,Population Normal (%),[7],96%
same,Population Pyknosed Nuclei (%),[7],8%
same,Population Tubulin-Different-Phenotype (%),[7],2%
same,Total Cell Count,[7],297
same,Population Apoptotic (%),[8],75%
same,Population Fragmented Nuclei (%),[8],19%
same,Population Healthy Nuclei (%),[8],74%
same,Population Membrane Permeable-Phenotype (%),[8],11%
same,Population Mitochondria Different-Phenotype (%),[8],1%
same,Population Mitotic Cells (%),[8],25%
same,Population Pyknosed Nuclei (%),[8],6%
same,Population Tubulin-Different-Phenotype (%),[8],5%
same,Total Cell Count,[8],129
same,Population Apoptotic (%),[9],96%
same,Population Fragmented Nuclei (%),[9],25%
same,Population Healthy Nuclei (%),[9],68%
same,Population Hoechst High Intensity Objects (%),[9],1%
same,Population Membrane Permeable-Phenotype (%),[9],5%
same,Population Mitochondria Different-Phenotype (%),[9],3%
same,Population Mitotic Cells (%),[9],3%
same,Population Normal (%),[9],98%
same,Population Pyknosed Nuclei (%),[9],6%
same,Population Tubulin-Different-Phenotype (%),[9],3%
same,Total Cell Count,[9],411
same,Population Apoptotic (%),[10],84%
same,Population Fragmented Nuclei (%),[10],15%
same,Population Healthy Nuclei (%),[10],73%
same,Population Hoechst High Intensity Objects (%),[10],3%
same,Population Membrane Permeable-Phenotype (%),[10],7%
same,Population Mitochondria Different-Phenotype (%),[10],5%
same,Population Mitotic Cells (%),[10],16%
same,Population Normal (%),[10],97%
same,Population Pyknosed Nuclei (%),[10],11%
same,Population Tubulin-Different-Phenotype (%),[10],4%
same,Total Cell Count,[10],233
same,Population Apoptotic (%),[11],97%
same,Population Fragmented Nuclei (%),[11],20%
same,Population Healthy Nuclei (%),[11],70%
same,Population Hoechst High Intensity Objects (%),[11],1%
same,Population Membrane Permeable-Phenotype (%),[11],5%
same,Population Mitochondria Different-Phenotype (%),[11],2%
same,Population Mitotic Cells (%),[11],2%
same,Population Normal (%),[11],98%
same,Population Pyknosed Nuclei (%),[11],9%
same,Population Tubulin-Different-Phenotype (%),[11],2%
same,Total Cell Count,[11],421
same,Population Apoptotic (%),[12],89%
same,Population Fragmented Nuclei (%),[12],16%
same,Population Healthy Nuclei (%),[12],72%
same,Population Membrane Permeable-Phenotype (%),[12],7%
same,Population Mitochondria Different-Phenotype (%),[12],4%
same,Population Mitotic Cells (%),[12],10%
same,Population Pyknosed Nuclei (%),[12],10%
same,Population Tubulin-Different-Phenotype (%),[12],1%
same,Total Cell Count,[12],180
